Experimental data reported in PMC9449982 (Molecular Pharmaceutics, 2022).
Values after ≈ are worked out from the molar mass of the structure shown. Values joined by “and” are separate entries in the source; they are usually repeats but may differ in a detail not shown here. Identical values can stand only once. Like-named read-outs stand apart in the source and are kept apart here. Each block holds one molecule with its values, some of them ahead of it.

Legend:
[1] = Amorphous solubility determination, ultracentrifugation; format: physicochemical; conditions: phosphate buffer with HPMCAS, pH 6.5, aqueous buffer, kinetic from dmso stock
Outline: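 Test compound DMSO stock added to 50 mM pH 6.5 sodium phosphate buffer with 100 μg/mL predissolved HPMCAS, keeping organic solvent below 2% (v/v). Mixture stirred 15 min to form amorphous aggregates, then spun at 35,000 rpm for 30 min. Supernatant diluted 1:1 in mobile phase and quantified by isocratic C18 HPLC at 210 nm. At least triplicate.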

[2] = Flux measurements, Franz diffusion cells; format: in vitro ADME
[3] = Particle size determination by dynamic light scattering; format: physicochemical
[4] = cited from earlier work
[5] = cited from earlier work; for glass transition temperature (Tg) / Tg, dry: dry
[6] = Wet glass transition temperature; format: physicochemical; conditions: amorphous drug equilibrated at 97% relative humidity 48 h; DSC onset
Outline: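 Amorphous test compound powder was freshly prepared and vacuum-dried overnight at room temperature. Then 5–10 mg in open hermetic pans was held at 97% relative humidity (saturated potassium sulfate) for 48 h. Pans sealed; DSC run 0 to 90 °C at 10 °C/min. Onset glass transition taken as wet Tg. Triplicate.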

solubility at 15 min [1]: 0.0377 ± 0.0032 mg/mL (≈ 53.5 µM)
transmembrane flux ([2]; donor ∼20 μg/mL, 150 rpm, no BSA, 37 °C): 0.023 ± 0.003 μg/(min·cm^2)
transmembrane flux ([2]; donor ∼20 μg/mL, 300 rpm, no BSA, 37 °C): 0.030 ± 0.003 μg/(min·cm^2)
transmembrane flux ([2]; donor ∼20 μg/mL, 500 rpm, no BSA, 37 °C): 0.041 ± 0.005 μg/(min·cm^2)
transmembrane flux ([2]; donor ∼40 μg/mL (amorphous solubility), 300 rpm, no BSA, 37 °C): 0.048 ± 0.012 μg/(min·cm^2)
transmembrane flux ([2]; donor ∼40 μg/mL, 500 rpm, no BSA, 37 °C): 0.070 ± 0.008 μg/(min·cm^2)
transmembrane flux ([2]; donor ∼40 μg/mL, 1000 rpm, no BSA, 37 °C): 0.072 ± 0.019 μg/(min·cm^2)
donor concentration at which a flux plateau was observed ([2]; stirring rates equal to or higher than 300 rpm, no BSA): about 150 μg/mL
Z-average ([3]; particles from stock 5 mg/mL, 1000 rpm, 37 °C): 193 ± 4 nm
diffusion coefficient Dp ([3]; particles from stock 5 mg/mL, 1000 rpm, 37 °C (193 nm), listed as ATZ): 3.43 ± 0.07 ×10^–8 cm^2/s
Z-average ([3]; particles from stock 20 mg/mL, 1000 rpm, 37 °C): 460 ± 23 nm
diffusion coefficient Dp ([3]; particles from stock 20 mg/mL, 1000 rpm, 37 °C (460 nm), listed as ATZ): 1.44 ± 0.07 ×10^–8 cm^2/s
SMILES: COC(=O)N[C@H](C(=O)N[C@@H](Cc1ccccc1)[C@@H](O)CN(Cc1ccc(-c2ccccn2)cc1)NC(=O)[C@@H](NC(=O)OC)C(C)(C)C)C(C)(C)C [atazanavir]
pKa ([4]; basic): 4.52,[45] basic
glass transition temperature (Tg) [5]: 104 °C
Tg, wet ([5]; water saturated amorphous precipitates): 51 °C

solubility at 15 min [1]: 0.0077 ± 0.0003 mg/mL (≈ 22.3 µM)
bulk concentration at which a flux plateau was observed ([2]; 150 rpm, 37 °C, 3% BSA): around 150 μg/mL
SMILES: Clc1ccccc1C(c1ccccc1)(c1ccccc1)n1ccnc1 [clotrimazole]
pKa ([4]; basic): 5.89,[45] basic
Tg, dry [5]: 28,[45] NA ^a °C
glass transition temperature (Tg) [5]: 28 °C

solubility at 15 min [1]: 0.0193 ± 0.002 mg/mL (≈ 30.7 µM)
Tg, wet [6]: 42 °C and 42.2 ± 1.8 °C
Z-average ([3]; particles from stock 5 mg/mL, 1000 rpm, 25 °C): 254 ± 3 nm
diffusion coefficient Dp ([3]; particles from stock 5 mg/mL, 1000 rpm, 25 °C (254 nm), listed as LPV): 1.94 ± 0.00 ×10^–8 cm^2/s
Z-average ([3]; particles from stock 12 mg/mL, 300 rpm, 25 °C): 454 ± 10 nm
diffusion coefficient Dp ([3]; particles from stock 12 mg/mL, 300 rpm, 25 °C (454 nm), listed as LPV): 1.09 ± 0.00 ×10^–8 cm^2/s
Z-average ([3]; particles from stock 20 mg/mL, 300 rpm, 25 °C): 839 ± 15 nm
diffusion coefficient Dp ([3]; particles from stock 20 mg/mL, 300 rpm, 25 °C (839 nm), listed as LPV): 0.59 ± 0.01 ×10^–8 cm^2/s
SMILES: Cc1cccc(C)c1OCC(=O)N[C@@H](Cc1ccccc1)[C@@H](O)C[C@H](Cc1ccccc1)NC(=O)[C@H](C(C)C)N1CCCNC1=O [lopinavir]
pKa ([4]; no reference printed): not dissociated at physiological pHs
pKa ([4]; no reference printed, listed as Lopinavir): not expected to dissociate within physiological pH ranges
Tg, dry [5]: 69 °C
glass transition temperature (Tg) [5]: 69 °C
